Data from ChEMBL document CHEMBL1139467, “Specific targeting highly conserved residues in the HIV-1 reverse transcriptase primer grip region. Design, synthesis, and biological evaluation of novel, potent, and broad spectrum NNRTIs with antiviral activity” (J Med Chem, 2005).

Experiments:
[1] = target: Human immunodeficiency virus type 1 reverse transcriptase (Human immunodeficiency virus 1, UniProt Q72547, Y181I); assay: Inhibition of HIV1 RT Y181I mutant
[2] = target: Human immunodeficiency virus type 1 reverse transcriptase (Human immunodeficiency virus 1, UniProt Q72547, L100I); assay: Inhibition of HIV1 RT L100I mutant
[3] = target: Human immunodeficiency virus type 1 reverse transcriptase (Human immunodeficiency virus 1, UniProt Q72547, K103N); assay: Inhibition of HIV1 RT K103N mutant
[4] = target: Human immunodeficiency virus type 1 reverse transcriptase (Human immunodeficiency virus 1, UniProt Q72547, Y188L); assay: Inhibition of HIV1 RT Y188L mutant
[5] = target: Human immunodeficiency virus type 1 reverse transcriptase (Human immunodeficiency virus 1, UniProt Q72547, V106A); assay: Inhibition of HIV1 RT V106A mutant
[6] = Inhibition of HIV1 RT; set-up: species or system Human immunodeficiency virus 1
Procedure, shortened: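 RNA-dependent DNA polymerase assay using 2–4 nM RT, poly(rA)/oligo(dT) 10:1 (0.3 µM 3'-OH ends) and 10 µM [3H]-dTTP, in 50 mM Tris-HCl pH 7.5 with 1 mM DTT, 0.2 mg/mL BSA, 4% glycerol and 10 mM MgCl2, at 37 °C. Acid-precipitable radioactivity was counted. Ki came from Lineweaver–Burk and Dixon plots over 0.2–5 Ki, in triplicate.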

[7] = Cytotoxicity against mouse 3T3 cells by MTT assay; type: cell-based; conditions: NIH3T3 cells, read-out: TC50 (the source's name)
Procedure, shortened: (§1)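 MTT assay run separately on NSO murine, Daudi human and 3T3 murine fibroblast cell lines and on normal human lymphocytes. Blank was subtracted from OD at 570 nm and results are reported as OD × 1000. SD was stated as never exceeding 5% of the mean.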

[8] = Cytotoxicity against human Daudi cells by MTT assay; type: cell-based; conditions: read-out: TC50 (the source's name); procedure, shortened: as §1
[9] = Cytotoxicity against C8166 cells by MTT assay; type: cell-based; conditions: human
Procedure, shortened: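 MTT reduction to formazan, read by spectrophotometry, in uninfected C8166 cells (a CD4+ T-cell line carrying an HTLV-I genome). CC50 is the concentration giving 50% survival relative to uninfected untreated control cells. It was derived with the median effect equation from pooled values within the 5–95% effective range.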

[10] = Cytotoxicity against macrophages; type: cell-based, Macrophage; conditions: human
Procedure, shortened: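 Macrophages came from PBMC seeded at 10^6/mL in RPMI-1640 with 20% heat-inactivated FCS, kept 7 days at 37 °C in 5% CO2, then washed to remove nonadherent cells. Purity was >95% by nonspecific esterase. CC50 is the concentration giving 50% survival relative to uninfected untreated macrophages, derived by the median effect equation.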

[11] = Selectivity index, ratio of CC50 for C8166 cells to IC50 for HIV-3B infected C8166 cells; type: functional
Procedure, shortened: (§2)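 C8166 CD4+ T cells acutely infected with lymphocyte-tropic HIV-1 IIIB (titre as TCID50). EC50 is the drug concentration giving 50% survival of infected cells relative to uninfected untreated controls. CC50 comes from an MTT reduction assay on uninfected C8166 cells as 50% survival. SI = CC50/EC50. AZT serves as the treated control, run in parallel.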

[12] = Cytotoxicity against mouse NSO cells by MTT assay; type: cell-based; conditions: read-out: TC50 (the source's name); procedure, shortened: as §1
[13] = test system: Human immunodeficiency virus 1; assay: Inhibition of HIV1-3B replication in C8166 cells; type: functional, organism-based; conditions: Human immunodeficiency virus 1, 3B; procedure, shortened: as §2
[14] = test system: Human immunodeficiency virus 1; assay: Reduction of HIV1-p24 antigen production in HIV1-3 Ba-L infected macrophages; type: functional, organism-based; conditions: Human immunodeficiency virus 1, Ba-L
Procedure, shortened: (§3)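 Macrophages from PBMC (10^6/mL) after 7 days adherence in RPMI-1640 with 20% heat-inactivated FCS at 37 °C, 5% CO2; nonadherent cells washed off (>95% pure). Cells are infected with monocytotropic HIV-1 Ba-L. EC50 is 50% reduction of supernatant p24 antigen measured by ELISA kit. CC50 is 50% survival of uninfected macrophages. SI = CC50/EC50. AZT is the parallel control.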

[15] = Selectivity index, ratio of CC50 for monocyte-macrophages to EC50 for HIV1-3 Ba-L infected macrophages; type: functional; procedure, shortened: as §3
[16] = Cytotoxicity against human lymphocytes by MTT assay; type: cell-based, Lymphocyte; conditions: read-out: TC50 (the source's name); procedure, shortened: as §1

SMILES | IC50 [1] [µmol] | IC50 [2] [µmol] | IC50 [3] [µmol] | IC50 [4] [µmol] | IC50 [5] [µmol] | IC50 [6] [µmol] | CC50 [7] [µM] | CC50 [8] [µM] | CC50 [9] [µM] | CC50 [10] [µM] | Selectivity index [11] | CC50 [12] [µM] | EC50 [13] [µM] | EC50 [14] [µM] | Selectivity index [15] | CC50 [16] [µM]
CCC1(c2cccc(C)c2)Oc2ccccc2-n2cccc2C1=O (racemic) | 4 | 0.1 | 1.1 | 1.9 | 0.25 | 0.07 |  |  |  |  |  |  |  |  |  | 
CCC1(c2cccc(OC)c2)Oc2ccccc2-n2cccc2C1=O (racemic) | > 10 | 0.011 | 0.022 | > 10 | 0.01 | 0.06 |  |  |  |  |  |  |  |  |  | 
CCC1(c2ccc(COc3ccccc3Cl)cc2)Oc2ccccc2-n2cccc2C1=O (racemic) | > 10 | 1.4 | 5 | > 10 | 5 | 1 |  |  |  |  |  |  |  |  |  | 
C=C(C)CCOCc1ccc(C2(CC)Oc3ccccc3-n3cccc3C2=O)cc1 (racemic) | > 10 |  | > 10 | > 10 | 3.6 | 2.8 |  |  |  |  |  |  |  |  |  | 
CCC1(c2ccc(COc3ccccc3)cc2)Oc2ccccc2-n2cccc2C1=O (racemic) | 0.7 | 0.2 | 0.4 | 2.3 | 0.8 | 0.15 | 820 | 850 | 9.7 | 16.8 | 117 | 810 | 0.083 | 0.002 | 8400 | 810
CCC1(c2ccc(CCc3ccccc3)cc2)Oc2ccccc2-n2cccc2C1=O (racemic) | > 10 |  | > 10 | > 10 | > 10 | 0.17 |  |  |  |  |  |  |  |  |  | 
CCC1(c2ccc(CNc3ccccc3)cc2)Oc2ccccc2-n2cccc2C1=O (racemic) | > 10 |  | 2.5 | > 10 | 1.2 | 0.09 | 630 | 650 | 15.1 |  | 20.1 | 620 | 0.75 |  |  | 660
CCOc1cccc(C2(CC)Oc3ccccc3-n3cccc3C2=O)c1 (racemic) | 2.1 | 0.2 | 3.5 | 0.76 | 4.8 | 0.76 |  |  |  |  |  |  |  |  |  | 
CCC1(c2ccc(Cn3ccsc3=N)cc2)Oc2ccccc2-n2cccc2C1=O (racemic) | > 10 |  | 5 | > 10 | > 10 | 1.6 |  |  |  |  |  |  |  |  |  | 
CCC1(c2cccc(N)c2)Oc2ccccc2-n2cccc2C1=O (racemic) | > 10 |  | 2 | > 10 | 1.6 | 0.3 |  |  |  |  |  |  |  |  |  | 
CCC1(c2ccc(COc3cccc(Cl)c3)cc2)Oc2ccccc2-n2cccc2C1=O (racemic) | > 10 | 0.25 | 0.3 | > 10 |  | 0.1 | 700 | 740 | 10.7 | 21.5 | 22.3 | 720 | 0.48 | 0.0084 | 2500 | 720
CCC1(c2ccc(COc3ccccc3C(C)=O)cc2)Oc2ccccc2-n2cccc2C1=O (racemic) | 18 | 2 | 5 | > 10 | 5.5 | 1.5 |  |  |  |  |  |  |  |  |  | 
